# Columns and labels:
# [1] = AUC in Sprague-Dawley rat at 3 mg/kg, po administered as spray-dried dispersion formulation and measured after 24 hrs by LC-MS/MS analysis; type: ADME, organism-based; parameters: dose 3 mg/kg, time 24 hrs, route po; conditions: in vivo
# Summary of the method: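 Rats were dosed orally at 3, 10 and 30 mg/kg with a spray-dried dispersion of the free base and HPMCP-HP55 polymer (25%/75%), in 30% Dexolve. Total plasma Cmax and AUC were measured, N = 3.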
# Rattus norvegicus [2] = experiment: Reversal of haloperidol-induced catalepsy Sprague-Dawley rat model assessed as minimum effective dose administered orally; type: functional; conditions: route po, read-out: MED
# Summary of the method: (§1)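 Sprague-Dawley rats received haloperidol 1.5 mg/kg i.p. to induce catalepsy, with the compound dosed orally at 0.3–30 mg/kg. Groups were 8–10 rats and compared with vehicle + haloperidol (p < 0.05). MED = lowest oral dose giving significant reversal.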
# Rattus norvegicus [3] = experiment: Reversal of haloperidol-induced catalepsy Sprague-Dawley rat model at 0.3 to 30 mg/kg,po; type: functional, organism-based; conditions: dose 0.3-30 mg/kg; summary of the method: as §1
# [4] = Tmax in Cynomolgus monkey at 3 mg/kg, po and measured upto 24 hrs by LC-MS/MS analysis; type: ADME, organism-based, Macaca fascicularis; conditions: in vivo
# Summary of the method: (§2)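 Single-dose iv and oral PK in separate arms: mouse 1 mg/kg iv / 3 mg/kg po, SD rat 0.2/3, beagle 0.5/3, cynomolgus 0.2/3 mg/kg. Plasma parameters (Vss, Tmax, F) are means of two to three animals per species.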
# [5] = Clearance in Cynomolgus monkey plasma at 0.2 mg/kg, iv and measured upto 24 hrs by LC-MS/MS analysis; type: ADME, organism-based, Macaca fascicularis
# Summary of the method: (§3)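 Single intravenous doses: mouse 1 mg/kg, SD rat 0.2 mg/kg, beagle dog 0.5 mg/kg, cynomolgus monkey 0.2 mg/kg. Plasma clearance, Vss and elimination half-life came from the plasma profiles. Values are means of two to three animals.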
# [6] = Oral bioavailability in Beagle dog at 3 mg/kg and measured upto 24 hrs by LC-MS/MS analysis; type: ADME, organism-based, Canis lupus familiaris; conditions: in vivo; summary of the method: as §2
# [7] = Tmax in Beagle dog at 3 mg/kg, po and measured upto 24 hrs by LC-MS/MS analysis; type: ADME, organism-based, Canis lupus familiaris; conditions: in vivo; summary of the method: as §2
# [8] = Cmax in Beagle dog at 3 mg/kg, po and measured upto 24 hrs by LC-MS/MS analysis; type: ADME, organism-based, Canis lupus familiaris; parameters: dose 3 mg/kg, time < 24 hrs, route po; conditions: in vivo
# Summary of the method: (§4)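 Single oral 3 mg/kg dose in mouse, SD rat, beagle and cyno. Cmax is the peak total plasma concentration. Values are means of two to three animals.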
# [9] = Elimination half life in Beagle dog at 0.5 mg/kg, iv and measured upto 24 hrs by LC-MS/MS analysis; type: ADME, organism-based, Canis lupus familiaris; conditions: in vivo, read-out: beta t1/2 (converted); summary of the method: as §3
# [10] = AUC (0 to infinity) in Sprague-Dawley rat at 3 mg/kg, po and measured upto 24 hrs by LC-MS/MS analysis; type: ADME, organism-based; parameters: time < 24 hrs, dose 3 mg/kg, route po; conditions: in vivo
# Summary of the method: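 Single oral 3 mg/kg dose in mouse, SD rat, beagle dog and cynomolgus monkey. Total plasma exposure after the oral dose gave Cmax, Tmax, AUC0-inf and F. Values are means of two to three animals.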
# [11] = Cmax in Sprague-Dawley rat at 3 mg/kg, po and measured upto 24 hrs by LC-MS/MS analysis; type: ADME, organism-based; parameters: time < 24 hrs, dose 3 mg/kg, route po; conditions: in vivo; summary of the method: as §4
# [12] = Oral bioavailability in CD-1 mouse plasma at 3 mg/kg and measured upto 24 hrs by LC-MS/MS analysis; type: ADME, organism-based; summary of the method: as §2
# [13] = Tmax in CD-1 mouse plasma at 3 mg/kg, po and measured upto 24 hrs by LC-MS/MS analysis; type: ADME, organism-based; summary of the method: as §2
# [14] = Cmax in CD-1 mouse plasma at 3 mg/kg, po and measured upto 24 hrs by LC-MS/MS analysis; type: ADME, organism-based; parameters: time < 24 hrs, dose 3 mg/kg, route po; summary of the method: as §4
# [15] = Elimination half life in CD-1 mouse plasma at 1 mg/kg, iv and measured upto 24 hrs by LC-MS/MS analysis; type: ADME, organism-based; conditions: read-out: beta t1/2 (converted); summary of the method: as §3
# [16] = Volume of distribution at steady state in CD-1 mouse plasma at 1 mg/kg, iv and measured upto 24 hrs by LC-MS/MS analysis; type: ADME, organism-based; conditions: read-out: Vdss; summary of the method: as §2
# [17] = Clearance in CD-1 mouse plasma at 1 mg/kg, iv and measured upto 24 hrs by LC-MS/MS analysis; type: ADME, organism-based; summary of the method: as §3
# P-gp (ABCB1) [18] = molecular target: T1, P-gp (ABCB1) (Homo sapiens, UniProt P08183); experiment: Substrate activity at human P-gp assessed as apparent permeability; type: ADME; conditions: not told
# P-gp (ABCB1) [19] = molecular target: T1, P-gp (ABCB1); experiment: Substrate activity at human P-gp assessed as efflux ratio; type: ADME; conditions: not told
# [20] = Unbound brain-to-plasma concentration ratio in cynomolgus monkey at 0.2 mg/kg, iv and measured upto 1 hrs by LC-MS/MS analysis; type: ADME, organism-based, Macaca fascicularis; conditions: read-out: K(p,uu,brain)
# Cytochrome P450 2B6 = Cytochrome P450 2B6 (Homo sapiens, UniProt P20813); experiment: Induction of CYP2B6 in human hepatocytes; type: ADME, cell-based
# Summary of the method: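 CYP1A2, 2B6 and 3A4 induction measured in human hepatocytes.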
# [21] = molecular target: Nuclear receptor subfamily 1 group I member 2 (Rattus norvegicus, UniProt Q9R1A7); experiment: Activation of rat PXR
# [22] = molecular target: Nuclear receptor subfamily 1 group I member 2 (Homo sapiens, UniProt O75469); experiment: Activation of human PXR
# [23] = Metabolic stability in cynomolgus monkey liver microsomes assessed as intrinsic clearance at 1 uM preincubated for 5 mins followed by NADPH addition and measured for 45 mins by LC/MS/MS analysis; type: ADME, Macaca fascicularis, Microsome; conditions: time 50 min, read-out: CLH
# [24] = Metabolic stability in human liver microsomes assessed as intrinsic clearance at 1 uM preincubated for 5 mins followed by NADPH addition and measured for 45 mins by LC/MS/MS analysis; type: ADME, Microsome; conditions: time 50 min, read-out: CLH
# [25] = Protein binding in cynomolgus monkey plasma assessed as fraction unbound incubated for 4 hrs by equilibrium dialysis based LC/MS/MS analysis; type: ADME, cell-free, Macaca fascicularis
# [26] = Protein binding in dog plasma assessed as fraction unbound incubated for 4 hrs by equilibrium dialysis based LC/MS/MS analysis; type: ADME, cell-free, Canis lupus familiaris
# [27] = Genotoxicity in Salmonella typhimurium TA98 in presence of S9 fraction by Ames test; type: toxicity, subcellular; conditions: salmonella enterica subsp. enterica serovar typhimurium
# Summary of the method: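 Ames bacterial reverse mutation test in strains TA98 and […], run with and without S9 metabolic activation.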
# HCN4 = HCN4 (Homo sapiens, UniProt Q9Y3Q4); experiment: Inhibition of HCN4 (unknown origin) at 10 uM; type: toxicity
# Summary of the method: (§5)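 Cardiac ion channel electrophysiology (functional EP) panel, with percent inhibition measured at 10 μM.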
# Kir2.1 = Kir2.1 (Homo sapiens, UniProt Q7Z4S6); experiment: Inhibition of Kir2.1 (unknown origin) at 10 uM; type: toxicity; summary of the method: as §5
# Kv1.5 = Kv1.5 (Homo sapiens, UniProt P22460); experiment: Inhibition of Kv1.5 (unknown origin) at 10 uM; type: toxicity; summary of the method: as §5
# [28] = molecular target: Metabotropic glutamate receptor 7 (Rattus norvegicus, UniProt P35400); experiment: Positive allosteric modulator activity at rat mGlu7 in human HEK cells co-expressing […] assessed as increase in by thallium flux preincubated for 2.5 mins followed by gluatamate addition by thallium flux assay; type: cell-based
# [29] = molecular target: Metabotropic glutamate receptor 4 (Rattus norvegicus) (UniProt P31423); experiment: Positive allosteric modulator activity at rat mGlu4 in human HEK cells co-expressing […] assessed as maximum increase in by thallium flux preincubated for 2.5 mins followed by gluatamate addition and measured for 2 mins by thallium flux assay; type: cell-based; conditions: filed as positive allosteric modulator, time 4.5 min
# [30] = molecular target: Metabotropic glutamate receptor 4 (Homo sapiens) (UniProt Q14833); experiment: Positive allosteric modulator activity at human mGlu4 in Chinese hamster CHO cells co-expressing Gqi5 assessed as maximum increase in calcium flux preincubated for 2.5 mins followed by gluatamate addition and measured for 2 mins by Fluo-4 AM dye based calcium mobilization assay; type: cell-based; conditions: filed as positive allosteric modulator, time 4.5 min
# T1 sequence (P08183 whole entry): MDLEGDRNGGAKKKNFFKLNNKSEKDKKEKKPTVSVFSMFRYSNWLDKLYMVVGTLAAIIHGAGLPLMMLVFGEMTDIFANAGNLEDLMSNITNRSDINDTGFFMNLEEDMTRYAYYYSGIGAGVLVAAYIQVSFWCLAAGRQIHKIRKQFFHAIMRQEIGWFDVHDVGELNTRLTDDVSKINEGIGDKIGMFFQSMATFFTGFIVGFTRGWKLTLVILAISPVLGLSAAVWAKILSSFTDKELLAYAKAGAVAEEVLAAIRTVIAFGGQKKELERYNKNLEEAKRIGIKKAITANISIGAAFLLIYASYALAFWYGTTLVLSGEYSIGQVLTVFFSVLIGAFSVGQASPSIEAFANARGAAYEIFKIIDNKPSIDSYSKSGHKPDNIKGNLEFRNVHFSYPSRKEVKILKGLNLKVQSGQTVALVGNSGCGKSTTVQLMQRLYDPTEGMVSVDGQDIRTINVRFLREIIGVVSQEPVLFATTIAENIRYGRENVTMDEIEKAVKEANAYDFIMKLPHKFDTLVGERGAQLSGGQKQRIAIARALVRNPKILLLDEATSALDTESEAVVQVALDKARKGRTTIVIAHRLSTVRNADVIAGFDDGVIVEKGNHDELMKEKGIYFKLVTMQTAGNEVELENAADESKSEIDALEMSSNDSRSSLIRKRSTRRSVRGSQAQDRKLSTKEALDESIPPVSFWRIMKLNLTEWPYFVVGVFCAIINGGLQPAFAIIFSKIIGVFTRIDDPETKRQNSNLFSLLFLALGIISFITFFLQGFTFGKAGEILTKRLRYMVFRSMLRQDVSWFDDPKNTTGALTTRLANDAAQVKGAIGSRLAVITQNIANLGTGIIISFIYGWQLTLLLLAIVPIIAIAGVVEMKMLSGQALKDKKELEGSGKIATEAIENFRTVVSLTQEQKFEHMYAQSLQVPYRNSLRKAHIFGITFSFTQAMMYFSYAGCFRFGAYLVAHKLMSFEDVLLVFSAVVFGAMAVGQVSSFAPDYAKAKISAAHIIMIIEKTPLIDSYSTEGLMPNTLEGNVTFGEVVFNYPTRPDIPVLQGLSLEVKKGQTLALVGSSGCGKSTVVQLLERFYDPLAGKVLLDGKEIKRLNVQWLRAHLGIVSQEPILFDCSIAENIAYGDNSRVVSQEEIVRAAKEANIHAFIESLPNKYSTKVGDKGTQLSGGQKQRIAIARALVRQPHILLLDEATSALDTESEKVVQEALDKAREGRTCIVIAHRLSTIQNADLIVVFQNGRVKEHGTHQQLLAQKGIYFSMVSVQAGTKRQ
# Metabotropic glutamate receptor 4 (Rattus norvegicus), sequence (P31423 whole entry): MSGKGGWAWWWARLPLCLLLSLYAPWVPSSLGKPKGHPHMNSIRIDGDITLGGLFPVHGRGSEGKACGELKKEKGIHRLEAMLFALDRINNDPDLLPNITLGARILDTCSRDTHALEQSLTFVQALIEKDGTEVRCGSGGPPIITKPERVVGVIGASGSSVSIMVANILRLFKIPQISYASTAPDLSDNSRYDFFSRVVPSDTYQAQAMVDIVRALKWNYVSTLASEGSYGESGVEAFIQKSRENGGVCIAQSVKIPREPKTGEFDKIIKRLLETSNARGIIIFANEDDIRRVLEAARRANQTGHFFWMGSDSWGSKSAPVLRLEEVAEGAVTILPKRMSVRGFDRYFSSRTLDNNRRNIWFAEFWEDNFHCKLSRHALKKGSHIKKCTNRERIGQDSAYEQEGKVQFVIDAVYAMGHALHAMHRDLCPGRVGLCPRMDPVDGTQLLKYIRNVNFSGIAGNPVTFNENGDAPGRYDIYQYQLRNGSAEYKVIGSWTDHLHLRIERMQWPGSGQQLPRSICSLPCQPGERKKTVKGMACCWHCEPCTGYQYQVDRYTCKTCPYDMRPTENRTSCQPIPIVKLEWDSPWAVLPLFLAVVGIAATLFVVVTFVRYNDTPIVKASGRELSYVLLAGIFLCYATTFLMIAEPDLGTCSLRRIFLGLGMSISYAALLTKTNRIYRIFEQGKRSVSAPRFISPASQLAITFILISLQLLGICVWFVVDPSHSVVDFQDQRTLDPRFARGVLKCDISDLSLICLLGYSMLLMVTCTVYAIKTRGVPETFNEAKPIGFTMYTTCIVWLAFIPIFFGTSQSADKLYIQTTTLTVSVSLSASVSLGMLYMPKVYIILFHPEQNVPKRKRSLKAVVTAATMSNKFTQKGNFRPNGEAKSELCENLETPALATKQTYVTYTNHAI
# Cytochrome P450 2B6, sequence (P20813 whole entry): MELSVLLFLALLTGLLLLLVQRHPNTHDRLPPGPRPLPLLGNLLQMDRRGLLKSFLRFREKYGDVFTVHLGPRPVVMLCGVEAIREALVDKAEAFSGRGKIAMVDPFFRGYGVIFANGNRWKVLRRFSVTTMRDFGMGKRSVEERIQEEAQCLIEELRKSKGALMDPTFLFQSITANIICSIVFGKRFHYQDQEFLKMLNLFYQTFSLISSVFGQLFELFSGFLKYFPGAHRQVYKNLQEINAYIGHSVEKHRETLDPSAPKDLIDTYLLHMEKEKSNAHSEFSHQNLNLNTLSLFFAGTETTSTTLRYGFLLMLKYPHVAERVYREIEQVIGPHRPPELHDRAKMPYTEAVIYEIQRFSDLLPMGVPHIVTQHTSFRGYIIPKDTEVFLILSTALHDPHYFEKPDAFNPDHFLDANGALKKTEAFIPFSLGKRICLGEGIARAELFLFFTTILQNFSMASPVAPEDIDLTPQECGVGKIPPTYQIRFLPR
# Nuclear receptor subfamily 1 group I member 2 (Homo sapiens, UniProt O75469), sequence (O75469 whole entry): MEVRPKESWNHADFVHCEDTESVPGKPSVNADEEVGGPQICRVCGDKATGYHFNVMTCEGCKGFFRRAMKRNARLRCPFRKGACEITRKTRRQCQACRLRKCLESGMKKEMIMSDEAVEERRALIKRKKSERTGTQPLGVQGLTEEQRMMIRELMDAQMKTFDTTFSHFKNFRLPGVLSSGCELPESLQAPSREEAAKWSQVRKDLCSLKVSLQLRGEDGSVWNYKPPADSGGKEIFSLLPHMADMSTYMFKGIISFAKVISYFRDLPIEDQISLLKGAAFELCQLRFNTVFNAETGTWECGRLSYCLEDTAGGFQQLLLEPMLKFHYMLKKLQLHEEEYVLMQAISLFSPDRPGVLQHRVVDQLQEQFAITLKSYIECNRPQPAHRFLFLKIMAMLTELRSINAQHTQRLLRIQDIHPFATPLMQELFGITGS
# HCN4, sequence (Q9Y3Q4 whole entry): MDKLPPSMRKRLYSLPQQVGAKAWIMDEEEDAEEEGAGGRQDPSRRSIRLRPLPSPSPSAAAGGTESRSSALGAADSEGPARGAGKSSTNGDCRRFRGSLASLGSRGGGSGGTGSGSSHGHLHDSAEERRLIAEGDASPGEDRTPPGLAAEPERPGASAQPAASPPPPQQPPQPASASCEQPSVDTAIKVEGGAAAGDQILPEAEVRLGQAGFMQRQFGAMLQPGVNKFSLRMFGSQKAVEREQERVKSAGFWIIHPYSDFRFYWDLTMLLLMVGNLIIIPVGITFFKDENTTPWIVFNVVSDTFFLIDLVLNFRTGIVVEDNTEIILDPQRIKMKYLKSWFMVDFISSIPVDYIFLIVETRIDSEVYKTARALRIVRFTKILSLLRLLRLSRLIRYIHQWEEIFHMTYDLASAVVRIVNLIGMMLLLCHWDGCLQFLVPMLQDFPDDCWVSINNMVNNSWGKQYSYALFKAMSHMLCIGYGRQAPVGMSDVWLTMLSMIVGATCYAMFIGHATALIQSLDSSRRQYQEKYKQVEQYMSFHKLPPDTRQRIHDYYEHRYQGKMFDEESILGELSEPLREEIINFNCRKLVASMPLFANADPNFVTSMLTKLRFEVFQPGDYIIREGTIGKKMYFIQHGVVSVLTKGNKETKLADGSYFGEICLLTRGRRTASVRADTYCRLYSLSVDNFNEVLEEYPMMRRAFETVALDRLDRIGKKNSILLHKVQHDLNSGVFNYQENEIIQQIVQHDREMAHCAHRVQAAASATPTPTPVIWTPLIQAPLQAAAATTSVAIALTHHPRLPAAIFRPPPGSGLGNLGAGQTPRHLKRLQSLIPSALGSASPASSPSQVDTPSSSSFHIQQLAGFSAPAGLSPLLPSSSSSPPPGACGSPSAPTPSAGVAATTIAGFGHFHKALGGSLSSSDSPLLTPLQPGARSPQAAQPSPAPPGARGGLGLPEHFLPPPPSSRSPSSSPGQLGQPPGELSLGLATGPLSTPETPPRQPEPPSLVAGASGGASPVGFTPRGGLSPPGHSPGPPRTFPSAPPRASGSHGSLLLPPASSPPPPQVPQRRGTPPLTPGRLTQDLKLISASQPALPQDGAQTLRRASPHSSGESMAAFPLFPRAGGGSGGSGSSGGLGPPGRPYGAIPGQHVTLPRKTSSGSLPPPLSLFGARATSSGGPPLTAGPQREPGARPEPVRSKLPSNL
# Kv1.5, sequence (P22460 whole entry): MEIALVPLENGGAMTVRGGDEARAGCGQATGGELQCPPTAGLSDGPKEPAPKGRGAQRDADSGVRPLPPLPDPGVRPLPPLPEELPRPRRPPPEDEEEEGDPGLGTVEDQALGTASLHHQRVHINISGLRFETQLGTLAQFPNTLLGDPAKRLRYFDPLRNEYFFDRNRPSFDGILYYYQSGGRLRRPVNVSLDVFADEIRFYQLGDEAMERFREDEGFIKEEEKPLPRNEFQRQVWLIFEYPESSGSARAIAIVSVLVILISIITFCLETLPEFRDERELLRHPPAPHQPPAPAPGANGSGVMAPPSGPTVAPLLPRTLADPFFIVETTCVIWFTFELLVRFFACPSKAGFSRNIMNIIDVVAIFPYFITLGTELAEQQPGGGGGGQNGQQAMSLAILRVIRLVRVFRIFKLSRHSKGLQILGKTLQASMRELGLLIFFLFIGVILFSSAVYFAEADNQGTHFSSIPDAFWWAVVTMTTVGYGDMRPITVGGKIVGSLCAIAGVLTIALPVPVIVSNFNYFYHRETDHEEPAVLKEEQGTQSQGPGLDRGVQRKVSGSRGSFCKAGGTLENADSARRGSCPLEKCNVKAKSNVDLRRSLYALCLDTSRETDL
compound,measurement,setting,value
FC(F)(F)c1nccc2cc(Nc3n[nH]c4ncccc34)ccc12,AUC at 24 h,[1],5.92 µM·h
same,minimal effective dose,Rattus norvegicus [2],1 mg/kg
same,Activity,Rattus norvegicus [3],Dose-Dependent Effect
same,Tmax,[4],6 h
same,clearance,[5],17.1 mL/min/kg
same,bioavailability,[6],37.5%
same,Tmax,[7],1 h
same,Cmax,[8],490 nM
same,half-life,[9],177 min
same,AUC(0-inf),[10],9.66 µM·h
same,Cmax,[11],1440 nM
same,bioavailability,[12],79%
same,Tmax,[13],25.2 min
same,Cmax,[14],1100 nM
same,half-life,[15],179 min
same,Vd,[16],9.93 L/kg
same,clearance,[17],78.3 mL/min/kg
same,Papp,P-gp (ABCB1) [18],8 ×10⁻⁶ cm/s
same,efflux ratio,P-gp (ABCB1) [19],1.3
same,Kp uu at 1 h,[20],0.07
same,Activity,Cytochrome P450 2B6,Not Active
same,Activity,[21],Not Active
same,Activity,[22],Not Active
same,CLint scaled at 1 µM,[23],8.8 mL/min/kg
same,CLint scaled at 1 µM,[24],9.1 mL/min/kg
same,fraction unbound at 4 h,[25],0.016
same,fraction unbound at 4 h,[26],0.014
same,Activity,[27],Non-Toxic
same,inhibition at 10 µM,HCN4,< 50%
same,inhibition at 10 µM,Kir2.1,< 50%
same,inhibition at 10 µM,Kv1.5,< 50%
same,EC50,[28],> 10 µM
same,Emax,[29],132%
same,Emax,[30],92.6%
